Laboratory results as given in ChEMBL document CHEMBL1800034, “A synthetic 7,8-dihydroxyflavone derivative promotes neurogenesis and exhibits potent antidepressant effect” (J Med Chem, 2010).
Calls of active or inactive are those of the source. The calls are words filed in the database; no cut-off is given here.

Key:
[1] = target: BDNF/NT-3 growth factors receptor (Rattus norvegicus) (UniProt Q63604); assay: Agonist activity at TrkB in E17 rat primary cortical neurons assessed as AKT phosphorylation at Ser 473 at 500 nM after 15 mins by ELISA; format: functional, cell-based; conditions: Cerebral cortex neuron
Sequence of BDNF/NT-3 growth factors receptor (Rattus norvegicus) (Q63604 whole entry): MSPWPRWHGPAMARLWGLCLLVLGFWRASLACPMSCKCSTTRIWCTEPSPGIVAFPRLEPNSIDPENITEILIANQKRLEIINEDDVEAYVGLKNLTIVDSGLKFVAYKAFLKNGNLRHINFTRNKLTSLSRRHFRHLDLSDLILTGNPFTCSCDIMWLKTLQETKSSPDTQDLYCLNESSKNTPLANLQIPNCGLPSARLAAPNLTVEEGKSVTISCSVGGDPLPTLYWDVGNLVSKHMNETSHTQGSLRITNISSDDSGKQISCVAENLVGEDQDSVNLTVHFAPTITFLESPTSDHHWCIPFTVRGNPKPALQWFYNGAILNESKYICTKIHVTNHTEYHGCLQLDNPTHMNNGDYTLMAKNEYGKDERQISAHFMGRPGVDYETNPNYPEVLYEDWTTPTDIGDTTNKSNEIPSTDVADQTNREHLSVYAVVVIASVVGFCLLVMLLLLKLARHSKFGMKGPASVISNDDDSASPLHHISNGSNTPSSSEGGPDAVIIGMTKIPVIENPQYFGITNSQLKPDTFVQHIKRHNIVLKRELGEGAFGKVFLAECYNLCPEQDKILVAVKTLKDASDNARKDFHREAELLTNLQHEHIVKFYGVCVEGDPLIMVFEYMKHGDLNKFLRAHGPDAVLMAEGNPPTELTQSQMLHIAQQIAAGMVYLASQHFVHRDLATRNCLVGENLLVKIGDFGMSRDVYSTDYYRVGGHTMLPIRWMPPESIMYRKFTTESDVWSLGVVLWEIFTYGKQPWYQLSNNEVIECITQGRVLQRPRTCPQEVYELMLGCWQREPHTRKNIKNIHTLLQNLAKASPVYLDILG

[2] = target: BDNF/NT-3 growth factors receptor (Rattus norvegicus) (UniProt Q63604); assay: Agonist activity at TrkB in E17 rat primary rat cortical neurons assessed as AKT phosphorylation at Ser 473 at 500 nM after 15 mins by ELISA; format: functional
[3] = target: BDNF/NT-3 growth factors receptor (Rattus norvegicus) (UniProt Q63604); assay: Agonist activity at TrkB in E17 rat primary cortical neurons assessed as TrkB phosphorylation at 817 at 500 nM after 15 mins by immunoblotting; format: functional, cell-based; conditions: Cerebral cortex neuron
Method in brief: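 Rat cortical neurons from E17 embryos, 13 DIV, were treated with 500 nM compound for 15 min. Lysates were run on 10% SDS-PAGE and immunoblotted with p-TrkB Y817 antibody at 1:20,000–40,000.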

[4] = target: BDNF/NT-3 growth factors receptor (Rattus norvegicus) (UniProt Q63604); assay: Agonist activity at TrkB in E17 rat primary cortical neurons by immunoblotting; format: functional, cell-based; conditions: Cerebral cortex neuron
[5] = target: BDNF/NT-3 growth factors receptor (Rattus norvegicus) (UniProt Q63604); assay: Agonist activity at TrkB in E17 rat primary cortical neurons assessed as AKT phosphorylation at Ser 473 at 500 nM after 15 mins by ELISA relative to control; format: functional, cell-based; conditions: Cerebral cortex neuron
Mus musculus = assay: Neuroprotective activity in C57BL/6J mouse assessed as inhibition of kainic acid-induced caspase 3 activation in hippocampus region at 5 mg/kg, po administered 2 to 8 hrs prior to kainic acid challenge measured after 2 hrs by immunoblotting; format: functional, organism-based; parameters: dose 5 mg/kg
Method in brief: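 C57BL/6J mice dosed orally by gavage at 5 mg/kg. Kainic acid 20 mg/kg i.p. given at 0, 2 or 6 h after dosing. Mice killed 2 h after kainic acid; hippocampal lysates immunoblotted with anti-p-TrkB and anti-active caspase-3.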

[6] = target: BDNF/NT-3 growth factors receptor (Rattus norvegicus) (UniProt Q63604); assay: […] in E17 rat primary cortical neurons at 500 nM after 15 mins by immunoblotting; conditions: Cerebral cortex neuron
Method in brief: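 Primary cortical neurons from E17 rat embryos, 13 DIV, exposed to compound at 500 nM for 15 min. Lysates resolved on 10% SDS-PAGE and immunoblotted for phospho-TrkB (p-TrkB Y817 antibody, 1:20,000–40,000) alongside other signalling antibodies.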

SMILES | Activity [1] | further results
O=c1c(O)c(-c2ccccc2O)oc2ccccc12 | inactive | 
COc1ccc(-c2c(C)c3ccc(O)cc3oc2=O)cc1 | inactive | 
O=c1cc(-c2ccc(F)cc2)[nH]c2c(O)c(O)ccc12 |  | Activity [2]: inactive
COc1cccc(-c2cc(=O)c3ccc(OC)cc3o2)c1 | inactive | 
COc1c(O)ccc2c(=O)c(-c3ccc(Cl)cc3)coc12 | inactive | 
O=c1cc(-c2ccccc2O)oc2c(O)c(O)ccc12 | Active | Activity [3]: Active
O=c1c(O)c(-c2cccc(O)c2)oc2ccccc12 | inactive | 
O=c1cc(-c2cccc(O)c2)oc2c1ccc1ccccc12 | inactive | 
O=c1cc(-c2ccc(O)c(O)c2)oc2cc(O)ccc12 | inactive | 
COc1ccc(-c2cc(=O)c3ccc(O)cc3o2)cc1 | inactive | Activity [3]: Active
O=c1cc(-c2ccc(O)cc2)oc2ccccc12 | inactive | 
O=c1cc(-c2cccc(O)c2)oc2ccccc12 | inactive | 
O=c1c(O)c(-c2ccccc2O)oc2c(O)c(O)ccc12 | Active | Activity [3]: Active
COc1cccc(-c2cc(=O)c3ccc(O)cc3o2)c1 | inactive | 
COc1cccc(-c2oc3ccccc3c(=O)c2OC)c1 | inactive | 
COc1ccccc1-c1cc2ccc(O)cc2oc1=O | inactive | 
COc1ccc2c(=O)cc(-c3ccccc3)oc2c1O | Active | Activity [4]: Active; Activity [3]: Active
O=c1cc(-c2cc(O)cc(O)c2)oc2ccccc12 | inactive | 
O=c1cc(-c2ccccc2)oc2cc(O)cc(O)c12 | inactive | 
O=c1cc(-c2cccc(O)c2)oc2cc(O)ccc12 | Active | Activity [3]: Active
O=c1cc(-c2ccccc2)oc2cc(O)c(O)cc12 | Active | 
COc1ccc2c(=O)cc(-c3ccccc3)oc2c1OC | inactive | Activity [4]: Active
COc1cc(-c2oc3cc(O)ccc3c(=O)c2O)cc(OC)c1OC | inactive | 
O=c1cc(-c2ccccc2)oc2cc(O)ccc12 | inactive | 

SMILES | Activity [1] | further results
O=c1cc(-c2ccccc2)[nH]c2c(O)c(O)ccc12 |  | Activity [2]: inactive
O=c1cc(-c2ccccc2)oc2c(O)c(O)cc(O)c12 | Active | Activity [3]: Active
O=c1cc(-c2ccccc2)oc2ccccc12 | inactive | 
O=c1cc(-c2ccccc2)oc2ccc(O)c(O)c12 | inactive | 
O=c1cc(-c2cccc(O)c2)oc2c(O)c(O)ccc12 |  | Activity [3]: Active; fold change (FC) [5]: 2
C=C(C)[C@H]1CN[C@H](C(=O)O)[C@H]1CC(=O)O |  | inhibition (Mus musculus): Active
O=c1cc(-c2cccc(O)c2O)oc2ccccc12 | inactive | 
O=c1c(O)c(-c2ccc(O)c(O)c2)oc2c(O)c(O)cc(O)c12 |  | inhibition [6]: Active
O=c1cc(-c2ccccc2O)oc2ccccc12 | inactive | 
COc1cccc(-c2cc(=O)c3ccccc3o2)c1OC | inactive | 
O=c1c(O)c(-c2cccc(O)c2)oc2cc(O)ccc12 | inactive | 
O=c1c(O)c(-c2ccccc2)oc2cc(O)ccc12 | Active | Activity [3]: Active
O=c1cc(-c2ccccc2)oc2cc(O)c(O)c(O)c12 | inactive | 
O=c1cc(-c2cccc(O)c2)oc2cc(O)c(O)cc12 | Active | 
O=c1cc(-c2ccc(O)c(O)c2)oc2ccccc12 | inactive | 
O=c1cc(-c2ccc(O)cc2)oc2c(O)c(O)ccc12 |  | Activity [3]: Active
O=c1c(O)c(-c2ccccc2)oc2ccccc12 | inactive | 
O=c1cc(-c2cncnc2)oc2c(O)c(O)ccc12 |  | Activity [2]: Active
O=c1c(-c2ccccc2)coc2cc(O)ccc12 | inactive | 
C[S+](C)[O-] | inactive | 
O=c1cc(-c2ccccc2)oc2ccc(O)cc12 | inactive | 
O=c1cc(-c2ccccc2)oc2cccc(O)c12 | inactive | 
O=c1cc(-c2ccc(O)cc2O)oc2ccccc12 | inactive | 
